Reference: ChEMBL document CHEMBL4024783, “Alkylated Piperazines and Piperazine-Azole Hybrids as Antifungal Agents” (J Med Chem, 2018)
≈ marks a conversion by molar mass, not a printed value.

Key:
[1] = system: Candida albicans; experiment: Antifungal activity against itraconazole and fluconazole resistant Candida albicans ATCC 90819 after 48 hrs by broth dilution method; format: functional; settings: Candida albicans, ATCC 90819, 48 h
Outline: (§1)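 CLSI M27-A3 broth microdilution with minor modifications. Overnight YPD culture grown at 35 °C, 200 rpm, adjusted to OD600 0.12, diluted in RPMI 1640 buffered to pH 7.0 with 0.165 M MOPS to a final 1–2 × 10^3 CFU/mL. Test compounds at 0.015–31.3 µg/mL, 48 h at 35 °C, DMSO <1.25%. […] Triplicate.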

[2] = system: A549; experiment: Cytotoxicity against human A549 cells up to 31 ug/ml after 24 hrs by resazurin-based fluorescence assay; format: cell-based; settings: a549, 24 h
Outline: (§2)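 Cells grown in DMEM with 10% FBS at 37 °C, 5% CO2, and seeded at 10000 (HEK-293) or 3000 (BEAS-2B, A549) per well. After 16 h, exposed 24 h to 0.13–31 µg/mL final in medium with 0.1–0.4% DMSO. Resazurin added for 6–10 h; fluorescence read at 560/590 nm and survival normalized to DMSO control after background subtraction. Triton X-100 12.5% v/v positive control; duplicate.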

[3] = system: Candida albicans; experiment: Antifungal activity against itraconazole and fluconazole resistant Candida albicans ATCC MYA-1003 after 48 hrs by broth dilution method; format: functional; settings: Candida albicans, ATCC MYA-1003, 48 h; outline: as §1
[4] = system: Candida albicans; experiment: Ratio of MIC80 for voriconazole resistant Candida albicans ATCC 64124 sessile cells to MIC for voriconazole resistant Candida albicans ATCC 64124; format: functional
[5] = system: Aspergillus nidulans; experiment: Ratio of MIC in presence of 10% FBS to MIC in absence of 10% FBS for Aspergillus nidulans ATCC 38163; format: functional
Outline: (§3)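 MIC broth dilution run in parallel in RPMI 1640 with or without 10% fetal bovine serum against C. albicans ATCC 10231, C. parapsilosis ATCC 22019 and A. nidulans ATCC 38163.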

[6] = system: Aspergillus nidulans; experiment: Antifungal activity against Aspergillus nidulans ATCC 38163 after 48 hrs in the presence of 10% FBS by broth dilution method; format: functional; settings: ATCC 38163, 48 h
[7] = system: Aspergillus terreus; experiment: Antifungal activity against Aspergillus terreus ATCC MYA-3633 after 48 hrs by broth dilution method; format: functional; settings: Aspergillus terreus, ATCC MYA-3633, 48 h
Outline: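 Molds tested per CLSI M38-A2. Spores were harvested from sporulating PDA cultures by filtering through glass wool and counted on a hemocytometer. Serial dilutions (0.03–31.3 µg/mL) were made in RPMI 1640 buffered to pH 7.0 with 0.165 M MOPS, final inoculum 5 × 10^5 CFU/mL.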

[8] = system: Candida parapsilosis; experiment: Ratio of MIC in presence of 10% FBS to MIC in absence of 10% FBS for Candida parapsilosis ATCC 22019; format: functional; outline: as §3
[9] = Aqueous solubility of the compound; format: physicochemical; settings: buffer
[10] = Solubility of the compound in DMSO; format: physicochemical
[11] = system: Candida albicans; experiment: Antifungal activity against Candida albicans ATCC 10231 after 48 hrs by broth dilution method; format: functional; settings: ATCC 10231, 48 h
[12] = system: HEK293; experiment: Cytotoxicity against HEK293 cells up to 31 ug/ml after 24 hrs by resazurin-based fluorescence assay; format: cell-based; settings: human, hek293, 24 h; outline: as §2
[13] = system: Nakaseomyces glabratus; experiment: Antifungal activity against Candida glabrata ATCC 2001 after 48 hrs by broth dilution method; format: functional, CBS 138; settings: Nakaseomyces glabratus, CBS 138, 48 h
[14] = system: Candida parapsilosis; experiment: Antifungal activity against Candida parapsilosis ATCC 22019 after 48 hrs in the presence of 10% FBS by broth dilution method; format: functional; settings: Lodderomyces parapsilosis, ATCC 22019, 48 h
[15] = system: Candida albicans; experiment: Antifungal activity against Candida albicans ATCC 10231 after 48 hrs in the presence of 10% FBS by broth dilution method; format: functional; settings: ATCC 10231, 48 h
[16] = system: BEAS-2B; experiment: Cytotoxicity against human BEAS2B cells up to 31 ug/ml after 24 hrs by resazurin-based fluorescence assay; format: cell-based; outline: as §2
[17] = system: Candida parapsilosis; experiment: Antifungal activity against Candida parapsilosis ATCC 22019 after 48 hrs by broth dilution method; format: functional; settings: Lodderomyces parapsilosis, ATCC 22019, 48 h
[18] = system: Candida albicans; experiment: Ratio of MIC in presence of 10% FBS to MIC in absence of 10% FBS for Candida albicans ATCC 10231; format: functional; outline: as §3
[19] = system: Candida albicans; experiment: Antifungal activity against itraconazole and fluconazole susceptible Candida albicans ATCC MYA-2876 after 48 hrs by broth dilution method; format: functional; settings: Candida albicans, ATCC MYA-2876, 48 h
[20] = system: Candida albicans; experiment: Antifungal activity against itraconazole and fluconazole susceptible Candida albicans ATCC MYA-2310 after 48 hrs by broth dilution method; format: functional; settings: Candida albicans, ATCC MYA-2310, 48 h
[21] = system: Aspergillus flavus; experiment: Antifungal activity against Aspergillus flavus ATCC MYA-3631 after 48 hrs by broth dilution method; format: functional; settings: ATCC MYA-3631, 48 h
[22] = system: Candida albicans; experiment: Antibiofilm activity against voriconazole resistant Candida albicans ATCC 64124 sessile cells incubated for 24 hrs by XTT reduction assay; format: functional; settings: ATCC 64124, 24 h
Outline: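 Strain B grown overnight in YPD broth at 35 °C, diluted to OD600 0.1 (~10^6 CFU/mL), then grown statically for 24 h at 37 °C to form biofilm. Washed with PBS, then drug in RPMI 1640 at 0.12–62.5 µg/mL for 24 h at 37 °C. Read-out: XTT 0.5 mg/mL with menadione 1 µM, 2 h, A490. SMIC50/SMIC80 are 50%/80% decreases versus drug-free biofilm. Duplicate.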

[23] = system: Candida albicans; experiment: Antifungal activity against Candida albicans ATCC 64124 after 48 hrs by broth dilution method; format: functional; settings: Candida albicans, ATCC 64124, 48 h; outline: as §1
[24] = system: Pichia kudriavzevii; experiment: Antifungal activity against Candida krusei ATCC 6258 after 48 hrs by broth dilution method; format: functional; settings: Pichia kudriavzevii, ATCC 6258, 48 h
Outline: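 Yeasts tested per CLSI M27-A3 with minor changes. An overnight YPD culture (35 °C, 200 rpm) was adjusted to OD600 0.12 and diluted in MOPS-buffered RPMI 1640 (pH 7.0) to a final 1–2 × 10^3 CFU/mL. Compounds 0.015–31.3 µg/mL, DMSO <1.25%.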

[25] = system: Candida albicans; experiment: Antifungal activity against itraconazole and fluconazole resistant Candida albicans ATCC MYA-1237 after 48 hrs by broth dilution method; format: functional; settings: Candida albicans, ATCC MYA-1237, 48 h; outline: as §1
[26] = system: Aspergillus nidulans; experiment: Antifungal activity against Aspergillus nidulans ATCC 38163 after 48 hrs by broth dilution method; format: functional; settings: Aspergillus nidulans, ATCC 38163, 48 h
Outline: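 A. nidulans run per CLSI M38-A2. PDA spores were filtered through glass wool and counted by hemocytometer. Test range 0.03–31.3 µg/mL in MOPS-buffered RPMI 1640 (pH 7.0), final 5 × 10^5 CFU/mL.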

Compound | MIC [1] [µM] | Activity [2] | MIC [3] [µM] | Ratio [4] | Ratio [5] | MIC [6] [µg/mL] | MIC [7] [µM] | Ratio [8] | solubility [9] | solubility [10] | MIC [11] [µM] | Activity [12] | MIC [13] [µM] | MIC [15] [µg/mL] | MIC [17] [µM] | MIC [21] [µM] | MIC50 [22] [µg/mL] | MIC80 [22] [µg/mL] | MIC [24] [µM] | MIC [26] [µM] | other results
CCCCCCCCCCCCCCN1CCNCC1 | 6.9 (≈ 1.95 µg/mL) | Toxic | 6.9 (≈ 1.95 µg/mL) | 16 - 64 | 2 - 8 | 7.8 | 3.5 (≈ 0.989 µg/mL) | 2 - 8 | Soluble | Soluble | 3.5 (≈ 0.989 µg/mL) | Toxic | 3.5 (≈ 0.989 µg/mL) | 7.8 | 3.5 (≈ 0.989 µg/mL) | 3.5 (≈ 0.989 µg/mL) | 15.6 (≈ 55.2 µM) | 62.5 (≈ 221 µM) | 3.5 (≈ 0.989 µg/mL) | 3.5 (≈ 0.989 µg/mL) | MIC [14]: 7.8 µg/mL; Activity [16]: Toxic; Ratio [18]: 2 - 8; MIC [19]: 3.5 µM (≈ 0.989 µg/mL); MIC [20]: 3.5 µM (≈ 0.989 µg/mL); MIC [23]: 3.5 µM (≈ 0.989 µg/mL); MIC [25]: 6.9 µM (≈ 1.95 µg/mL)
CCCCCCCCCCN1CCN(CC(O)(Cn2cncn2)c2ccc(Cl)cc2Cl)CC1 (stereo not drawn) | 7.9 (≈ 3.92 µg/mL) | – | – | 1 - 2 | – | 3.9 | 7.9 (≈ 3.92 µg/mL) | – | Soluble | Soluble | 3.9 (≈ 1.94 µg/mL) | – | 2 (≈ 0.993 µg/mL) | 1.95 | 0.48 (≈ 0.238 µg/mL) | 7.9 (≈ 3.92 µg/mL) | 15.6 (≈ 31.4 µM) | 31.3 (≈ 63 µM) | 3.9 (≈ 1.94 µg/mL) | 7.9 (≈ 3.92 µg/mL) | MIC [14]: 0.24 µg/mL
CCCCCCCCCCCCN1CCNCC1 | 30.7 (≈ 7.81 µg/mL) | Toxic | 15.3 (≈ 3.89 µg/mL) | 1 - 4 | 2 - 8 | – | 30.7 (≈ 7.81 µg/mL) | 2 - 8 | Soluble | Soluble | 7.7 (≈ 1.96 µg/mL) | Toxic | 7.7 (≈ 1.96 µg/mL) | 3.9 | 7.7 (≈ 1.96 µg/mL) | 15.3 (≈ 3.89 µg/mL) | 7.8 (≈ 30.7 µM) | 31.3 (≈ 123 µM) | 7.7 (≈ 1.96 µg/mL) | 7.7 (≈ 1.96 µg/mL) | Activity [16]: Toxic; Ratio [18]: 2 - 8; MIC [19]: 15.3 µM (≈ 3.89 µg/mL); MIC [20]: 15.3 µM (≈ 3.89 µg/mL); MIC [23]: 30.7 µM (≈ 7.81 µg/mL); MIC [25]: 15.3 µM (≈ 3.89 µg/mL)
